Test results reported in PubChem BioAssay AID624014 (Broad Institute, 2012).
Where “and” joins values, the source holds several entries; their conditions need not be identical. Identical values can stand only once.

System: Candida glabrata growth in glycerol medium, OD600, 48 h
Assay: C. glabrata respiratory growth inhibitors tested alone – glycerol medium, OD600, dry powder, set 4, dose response (AID 624014)
Summary of the method: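 Control set: Amphotericin B at 10 µM as positive control | Material: Candida glabrata yeast cells, whole-organism growth assay | Buffer or medium: CSM-glycerol medium | Dosing: Compounds delivered into wells by pin transfer | Times: 48 h at 30 °C, no shaking | Measured by: Absorbance at 600 nm (OD600) as growth measure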

SMILES | AC50
CCOC(=O)N1C(=O)C2(CCCCC2)N(c2ccc(F)cc2)C1=S | 6.16 nM
CCOC(=O)N1C(=O)C2(CCCCC2)N(c2cccc(C)c2)C1=S | 23.9 nM
CCOC(=O)N1C(=O)C2(CCCCC2)N(c2ccc(Cl)cc2)C1=S | 13.8 nM
CCOC(=O)N1C(=O)C2(CCCCC2)N(c2ccc(C)cc2)C1=S | 31.8 nM and 22.4 nM
CC1/C=C/C=C\C=C\C=C\C=C\C=C\C=C\C(O[C@H]2OC(C)C(O)C(N)C2O)CC2OC(O)(CC(O)CC(O)C(O)CCC(O)CC(O)CC(=O)OC(C)C(C)C1O)CC(O)C2C(=O)O (stereo partly drawn) | 602 nM
CCOC(=O)N1C(=O)C2(CCCCC2)N(c2ccccc2)C1=S | 19.4 nM
C/C=C/[C@@H]1[C@H]2C[C@@H](C)CC[C@@H]2C(C)=C[C@H]1C(=O)c1c(O)c(-c2ccc(O)cc2)c[nH]c1=O | 2450 nM
CCOC(=O)N1C(=O)C2(CCCCC2)N(c2ccc(C#N)cc2)C1=S | 27.8 nM
